PG9 binder: binds the HIV-1 gp120 antibody PG9; TR-FRET gp120-PG9 antibody binding; inhibition, % at 6.7 µM; hit rate 0.43% among 360,000; in the data active means inhibition above about 8.5%
NR2E3 ag-1: activates human NR2E3 receptor. inhibition of corepressor binding, % at 3.98 µM. CHO-S Gal4-NCOR/VP16-NR2E3 two-hybrid, luciferase. hit rate 0.35% among 360,000;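 active means inhibition above the mean of all tested compounds plus 3 SD, cut at about 70% in these data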;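 further: 0% = DMSO with NR2E3 transfected cells and 100% = cells lacking NR2E3 construct; higher means lower luciferase signal from less NR2E3 corepressor binding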
NR1D1 modulator: Rev-erb alpha (human) modulation; hit rate 0.79% among 370,000; Rev-erbα–FITC-DNA binding, fluorescence polarization, 90 min; activity, % at 10 µM; P20393;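 active means activity above about 14%, limit read from the data; passing the limit was not always enough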;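 further: 0% = DMSO wells with 35 nM protein and 100% = DMSO wells with 750 nM protein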
Target sequence (P20393 whole entry, looked up): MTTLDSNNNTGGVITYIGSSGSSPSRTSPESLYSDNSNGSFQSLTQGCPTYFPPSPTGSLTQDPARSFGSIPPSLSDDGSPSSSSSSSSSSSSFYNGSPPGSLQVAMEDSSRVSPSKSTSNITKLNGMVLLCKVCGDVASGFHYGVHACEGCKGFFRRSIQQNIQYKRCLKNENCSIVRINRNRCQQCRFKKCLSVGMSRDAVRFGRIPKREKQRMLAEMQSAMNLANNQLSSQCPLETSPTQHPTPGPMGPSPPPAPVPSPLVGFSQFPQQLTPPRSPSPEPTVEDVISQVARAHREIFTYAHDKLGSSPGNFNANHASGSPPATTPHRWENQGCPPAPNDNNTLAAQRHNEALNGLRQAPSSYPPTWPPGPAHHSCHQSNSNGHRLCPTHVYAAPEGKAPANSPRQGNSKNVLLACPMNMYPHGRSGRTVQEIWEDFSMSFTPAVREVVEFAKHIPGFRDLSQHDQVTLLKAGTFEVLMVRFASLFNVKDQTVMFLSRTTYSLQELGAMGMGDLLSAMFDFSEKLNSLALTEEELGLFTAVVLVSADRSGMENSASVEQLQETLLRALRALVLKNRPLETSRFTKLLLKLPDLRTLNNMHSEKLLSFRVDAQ
NR2E3 ag-2: agonists of human nuclear receptor NR2E3; Q9Y5X4; GST-NR2E3/biotin-RetCOR TR-FRET, 1536-well; inhibition of corepressor binding, % at 4.78 µM; hit rate 0.12% among 320,000; AID 2300;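 active means percent inhibition above the cutoff of mean plus 3 SD of all tested compounds, set per screening campaign, cut at about 20% in these data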;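 further: 0% = DMSO wells and 100% = biotin wells as full block of FRET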
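Material – GST-tagged NR2E3 plus biotinylated RetCOR corepressor · Quantity – NR2E3 fusion 1.35 nM · Times – 5 h incubation at 4 °C · Medium – pH 7.5 Tris-based buffer · Technique – TR-FRET, Eu(K)-anti-GST donor, streptavidin-D2 acceptor, ex 340, em 617/671 nm · Benchmarks – high control biotin, low control 0.6% DMSO · Format – 1536-well plates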
Rev-erbA confirm: confirmation of modulators of human Rev-erb alpha DNA binding; shares compounds with NR1D1 modulator; hit rate 61% among 3,000; activation, % at 25 µM; Rev-erb alpha FITC-DNA binding, fluorescence polarization, 90 min;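 active means activation at or above a set limit, or at least 3 SD above the negative control mean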;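 further: 0% = 35 nM protein with DMSO and 100% = 750 nM protein high control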
RORg DNA counter: affects RORgamma DNA binding in a Rev-erb alpha counter-screen. IC50, µM. hit rate 8% among 910. shares compounds with NR1D1 modulator. purified RORgamma protein-FITC-DNA binding, fluorescence polarization;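 active means Compounds whose fitted half-maximal concentration for disrupting protein-DNA binding is below 10 micromolar; the record names Rev-erb in its text, so the target is in doubt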
Active calls of the source: *. Shown are actives, neighbours in structure and some others; about 1.4% of the full set was active somewhere.

What do the screens show for `O=C(COc1ccc2ccccc2c1Br)NC(=S)Nc1cccc(CO)c1`?
PG9 binder: -1.5; NR2E3 ag-1: -9.5; NR1D1 modulator: 24.4*; NR2E3 ag-2: 5.9; Rev-erbA confirm: 21.0*

How did O=C(OCCN1CCOCC1)c1ccc(O)cc1 do in these assays?
PG9 binder: -3.3; NR2E3 ag-1: -5.4; NR1D1 modulator: 13.8*; NR2E3 ag-2: 1.6; Rev-erbA confirm: 1.7

What do the screens show for `CCc1ccc(-c2cc(C(F)(F)F)n3nc(C(=O)Nc4cnn(Cc5ccccc5C)c4)cc3n2)s1`?
PG9 binder: -0.3; NR2E3 ag-1: -11.2; NR1D1 modulator: 37.0*; NR2E3 ag-2: -0.2; Rev-erbA confirm: 13.5

What do the screens show for `COc1ccc(Cn2ccc3ccc(-c4ccc5ccn(C(=O)c6ccccc6OC)c5c4)cc32)cc1`?
NR1D1 modulator: 70.6*; Rev-erbA confirm: 62.9*; RORg DNA counter: >40

Results for CCC(=O)Nc1nnc(SCC(=O)c2ccc3c(c2)Cc2ccccc2-3)s1 ?
PG9 binder: 7.4; NR2E3 ag-1: -38.5; NR1D1 modulator: 44.3*; NR2E3 ag-2: -9.3; Rev-erbA confirm: 16.8*

What do the screens show for `Cc1ccccc1Cn1cc(NC(=O)c2cc(-c3cccs3)on2)cn1`?
PG9 binder: 5.3; NR2E3 ag-1: -5.0; NR1D1 modulator: 19.8*; NR2E3 ag-2: -0.3; Rev-erbA confirm: 5.2

Results for O=C(Nc1cc(Cl)cc(Cl)c1)Nc1cnccn1 ?
PG9 binder: -3.0; NR2E3 ag-1: 0.0; NR1D1 modulator: 12.4*; NR2E3 ag-2: 3.1; Rev-erbA confirm: 2.1

Results for O=C(Cc1ccc(Cl)cc1)c1c[nH]c(C(=O)NCc2cccnc2)c1 ?
PG9 binder: 1.2; NR2E3 ag-1: 10.9; NR1D1 modulator: 18.7*; NR2E3 ag-2: 0.0; Rev-erbA confirm: 34.5*; RORg DNA counter: >40

How did O=C(CSc1nc(-c2ccco2)cc(C(F)(F)F)n1)N1CCCc2ccccc21 do in these assays?
PG9 binder: -0.4; NR2E3 ag-1: 10.5; NR1D1 modulator: 24.7*; NR2E3 ag-2: 2.0; Rev-erbA confirm: 14.1

What do the screens show for `NC(=O)c1c(NC(=O)c2ccccc2)sc2c1CCc1ccccc1-2`?
PG9 binder: -0.3; NR2E3 ag-1: -122.5; NR1D1 modulator: 47.4*; NR2E3 ag-2: 1.5; Rev-erbA confirm: 18.3*

How did CC(=O)N1c2ccc(S(=O)(=O)N3CCC(C(=O)N4CCC(C)CC4)CC3)cc2CC1C (stereo unspecified) do in these assays?
PG9 binder: 0.0; NR2E3 ag-1: 34.1; NR1D1 modulator: -1.1; NR2E3 ag-2: -3.3

What do the screens show for `Cc1cc(C(F)(F)F)n(-c2nc(C(=O)NN)cs2)n1`?
PG9 binder: 1.4; NR2E3 ag-1: 3.4; NR1D1 modulator: 1.1; NR2E3 ag-2: -0.5

How did O=c1c2ccccc2c(-c2ccccc2)nn1Cc1c(Cl)cccc1Cl do in these assays?
PG9 binder: 1.1; NR2E3 ag-1: -5.0; NR1D1 modulator: 6.1; NR2E3 ag-2: 1.1

Results for COc1cccc(NC(=O)Nc2ccncc2)c1 ?
PG9 binder: -2.7; NR2E3 ag-1: -17.0; NR1D1 modulator: 0.4; NR2E3 ag-2: 0.6

What do the screens show for `CCc1ccc(-c2cc(C(F)(F)F)n3nc(C(=O)Nc4c(C)nn(Cc5ccccc5Cl)c4C)cc3n2)s1`?
PG9 binder: -3.7; NR2E3 ag-1: 14.3; NR1D1 modulator: 72.4*; NR2E3 ag-2: -1.3; Rev-erbA confirm: 37.7*; RORg DNA counter: >40

What do the screens show for `Cc1cc(C)cc(NC(=O)NCCCN2CCN(c3ccc(F)cc3)CC2)c1`?
NR1D1 modulator: 3.3

Results for CN1C(=O)c2cccc(NCCCN3C(=O)c4ccccc4C3=O)c2C1=O ?
PG9 binder: -1.0; NR2E3 ag-1: -2.2; NR1D1 modulator: 46.2*; NR2E3 ag-2: 2.9; Rev-erbA confirm: 19.1*

How did Nn1c(SCc2ccc(Br)cc2)nnc1-c1n[nH]c2c1CCC2 do in these assays?
NR1D1 modulator: 5.1

How did CC1(C)Cc2ccccc2-c2c1c(=O)n(Cc1ccccc1)c1nnnn21 do in these assays?
PG9 binder: -0.7; NR2E3 ag-1: -13.5; NR1D1 modulator: 0.7; NR2E3 ag-2: 4.2

Bioassay records from PubChem.
